Assay results as given in ChEMBL document CHEMBL3525985, “Regiospecificity and stereospecificity of human UDP-glucuronosyltransferases in the glucuronidation of estriol, 16-epiestriol, 17-epiestriol, and 13-epiestradiol” (Drug Metab Dispos, 2013).

Columns and labels:
Type in all cases: ADME
[1] = target: T1, UDP-glucuronosyltransferase 2B7 (Homo sapiens, UniProt P16662); assay: Drug level assessed as recombinant human C-terminal His-tagged UGT2B7-mediated compound formation from 200 uM 17-epiestriol after 15 to 60 mins by HPLC analysis in presence of UDPGA; conditions: recombinant enzyme
T1 sequence (P16662 whole entry): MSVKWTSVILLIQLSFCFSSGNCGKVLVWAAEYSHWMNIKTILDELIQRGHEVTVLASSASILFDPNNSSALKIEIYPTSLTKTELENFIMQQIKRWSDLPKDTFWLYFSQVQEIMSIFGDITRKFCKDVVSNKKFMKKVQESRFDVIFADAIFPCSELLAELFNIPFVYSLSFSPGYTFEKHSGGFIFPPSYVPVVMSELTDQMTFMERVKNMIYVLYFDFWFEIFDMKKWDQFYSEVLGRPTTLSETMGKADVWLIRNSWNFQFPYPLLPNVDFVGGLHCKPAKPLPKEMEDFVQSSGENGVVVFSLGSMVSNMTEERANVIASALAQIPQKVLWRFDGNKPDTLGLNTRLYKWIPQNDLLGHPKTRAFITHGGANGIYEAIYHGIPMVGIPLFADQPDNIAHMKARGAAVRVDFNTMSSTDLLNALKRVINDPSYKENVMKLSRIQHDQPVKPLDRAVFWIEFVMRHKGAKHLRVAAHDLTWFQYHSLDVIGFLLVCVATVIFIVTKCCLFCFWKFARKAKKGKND
Procedure, shortened: (§1)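 UGT-enriched insect cell membranes (5 or 50 µg) in 50 mM phosphate pH 7.4, 10 mM MgCl2, 5 mM UDPGA; substrate 200 µM in DMSO (10% final); 15–60 min at 37°C; stopped with perchloric acid, on ice, centrifuged; glucuronides resolved by HPLC. Triplicates, no-UDPGA controls; rates normalized to relative UGT expression; substrate consumption ≤10%.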

[2] = target: T1, UDP-glucuronosyltransferase 2B7; assay: Drug level assessed as recombinant human C-terminal His-tagged UGT2B7-mediated compound formation from 4 mg 17-epiestriol after 5 hrs by NMR spectroscopic analysis in presence of UDPGA; conditions: recombinant enzyme
Procedure, shortened: (§2)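 Preparative biosynthesis: 4 mg 17-epiestriol or 8 mg 16-epiestriol with UGT2B7-enriched insect cell homogenate in 50 mM phosphate pH 7.4, 10 mM MgCl2, 50 mM UDPGA, 10% DMSO. Glucuronides fractionated by HPLC (0.1% HCOOH replacing phosphate, UV 280 nm), concentrated, lyophilized, then examined by NMR.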

[3] = target: T2, UDP-glucuronosyltransferase 1A10 (Homo sapiens, UniProt Q9HAW8); assay: Drug level assessed as recombinant human C-terminal His-tagged UGT1A10-mediated compound formation from 200 uM 16-epiestriol after 15 to 60 mins by […] analysis in presence of UDPGA; conditions: recombinant enzyme; procedure, shortened: as §1
T2 sequence (Q9HAW8 whole entry): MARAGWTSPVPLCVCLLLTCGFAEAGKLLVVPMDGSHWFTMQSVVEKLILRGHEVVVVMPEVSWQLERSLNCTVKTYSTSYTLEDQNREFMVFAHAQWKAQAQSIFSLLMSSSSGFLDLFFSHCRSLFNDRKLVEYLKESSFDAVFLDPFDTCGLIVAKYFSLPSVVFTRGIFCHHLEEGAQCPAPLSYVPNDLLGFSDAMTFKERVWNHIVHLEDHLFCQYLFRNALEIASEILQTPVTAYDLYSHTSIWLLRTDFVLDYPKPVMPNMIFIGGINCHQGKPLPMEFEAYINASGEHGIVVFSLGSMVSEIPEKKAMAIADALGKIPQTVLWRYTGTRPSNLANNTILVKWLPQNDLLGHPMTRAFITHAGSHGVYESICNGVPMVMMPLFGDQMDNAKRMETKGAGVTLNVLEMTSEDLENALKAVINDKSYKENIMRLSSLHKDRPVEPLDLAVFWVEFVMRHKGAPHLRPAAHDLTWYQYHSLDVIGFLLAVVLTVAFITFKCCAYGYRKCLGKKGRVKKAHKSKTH

[4] = target: T1, UDP-glucuronosyltransferase 2B7; assay: Drug level assessed as recombinant human C-terminal His-tagged UGT2B7-mediated compound formation from 8 mg 16-epiestriol after 5 hrs by NMR spectroscopic analysis in presence of UDPGA; conditions: recombinant enzyme; procedure, shortened: as §2
[5] = tested on: C[C@]12CC[C@@H]3c4ccc(O)cc4CC[C@H]3[C@@H]1C[C@@H](O)[C@@H]2O; assay: Drug metabolism assessed as human UGT1A10 F93G mutant-mediated estriol-3-glucuronide formation after 15 to 60 mins by Michaelis-Menten equation analysis in presence of UDPGA
Procedure, shortened: (§3)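 UGT-enriched insect cell membranes (5 or 50 µg) were incubated with 0.2–300 µM aglycone in DMSO (10% final), 5 mM UDPGA, 10 mM MgCl2 and 50 mM phosphate pH 7.4 at 37°C. Reactions were stopped with perchloric acid and glucuronides measured by HPLC. Assays were in triplicate with substrate consumption ≤10%, rates normalized to relative UGT expression, and kinetics fitted to Michaelis-Menten.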

[6] = tested on: C[C@]12CC[C@@H]3c4ccc(O)cc4CC[C@H]3[C@@H]1C[C@H](O)[C@@H]2O; assay: Drug metabolism assessed as human UGT1A10 F93G mutant-mediated 16-epiestriol-3-glucuronide formation after 15 to 60 mins by Michaelis-Menten equation analysis in presence of UDPGA; procedure, shortened: as §3
[7] = tested on: [H][C@@]12CCc3cc(O)ccc3[C@@]1([H])CC[C@]1(C)[C@H](O)[C@H](O)C[C@@]21[H]; assay: Drug metabolism assessed as human UGT1A10 F93G mutant-mediated 17-epiestriol-3-glucuronide formation after 15 to 60 mins by Michaelis-Menten equation analysis in presence of UDPGA; procedure, shortened: as §3
[8] = substrate: C[C@]12CC[C@@H]3c4ccc(O)cc4CC[C@H]3[C@@H]1C[C@H](O)[C@@H]2O; assay: Drug metabolism assessed as recombinant human C-terminal His-tagged UGT1A10-mediated 16-epiestriol-3-glucuronide formation after 15 to 60 mins by Michaelis-Menten equation analysis in presence of UDPGA
Procedure, shortened: (§4)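 For kinetics, the aglycone ranged from 0.2 to 300 μM in DMSO (10% final) with 5 mM UDPGA, 10 mM MgCl₂ and 50 mM phosphate pH 7.4. Enzyme was UGT-enriched insect cell membranes. Incubation was 15–60 min at 37°C, in triplicate, keeping substrate consumption ≤10%. Products were measured by HPLC and fitted to Michaelis-Menten. Rates were normalized to expression level.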

[9] = substrate: C[C@]12CC[C@@H]3c4ccc(O)cc4CC[C@H]3[C@@H]1C[C@@H](O)[C@@H]2O; assay: Drug metabolism assessed as recombinant human C-terminal His-tagged UGT1A10-mediated estriol-3-glucuronide formation after 15 to 60 mins by Michaelis-Menten equation analysis in presence of UDPGA; procedure, shortened: as §4
[10] = substrate: [H][C@@]12CCc3cc(O)ccc3[C@@]1([H])CC[C@]1(C)[C@H](O)[C@H](O)C[C@@]21[H]; assay: Drug metabolism assessed as recombinant human C-terminal His-tagged UGT1A10-mediated 17-epiestriol-3-glucuronide formation after 15 to 60 mins by Michaelis-Menten equation analysis in presence of UDPGA; procedure, shortened: as §3
[11] = substrate: [H][C@@]12CCc3cc(O)ccc3[C@@]1([H])CC[C@]1(C)[C@H](O)[C@H](O)C[C@@]21[H]; assay: Drug metabolism assessed as recombinant human C-terminal His-tagged UGT2B7-mediated 17-epiestriol-16-glucuronide formation after 15 to 60 mins by Michaelis-Menten equation analysis in presence of UDPGA; procedure, shortened: as §3
[12] = substrate: C[C@]12CC[C@@H]3c4ccc(O)cc4CC[C@H]3[C@@H]1C[C@@H](O)[C@@H]2O; assay: Drug metabolism assessed as recombinant human C-terminal His-tagged UGT2B7-mediated estriol-16-glucuronide formation after 15 to 60 mins by Michaelis-Menten equation analysis in presence of UDPGA
Procedure, shortened: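 Kinetics with His-tagged UGT-enriched insect-cell membranes (5 or 50 µg): aglycone 0.2–300 µM in 10% DMSO, 5 mM UDPGA, 10 mM MgCl₂, 50 mM phosphate pH 7.4, 15–60 min at 37°C. Substrate consumption kept at or below 10%. Glucuronides quantified by HPLC in triplicate, rates normalized to expression, and data fitted to Michaelis-Menten.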

[13] = substrate: C[C@]12CC[C@@H]3c4ccc(O)cc4CC[C@H]3[C@@H]1C[C@H](O)[C@@H]2O; assay: Drug metabolism assessed as recombinant human C-terminal His-tagged UGT2B7-mediated 16-epiestriol-16-glucuronide formation after 15 to 60 mins by Michaelis-Menten equation analysis in presence of UDPGA; procedure, shortened: as §4

Molecule: C[C@]12CC[C@@H]3c4ccc(O)cc4CC[C@H]3[C@@H]1C[C@@H](O)[C@H]2O[C@@H]1O[C@H](C(=O)O)[C@@H](O)[C@H](O)[C@H]1O
- Drug metabolism [1]: metabolite_detected
- Drug metabolism [2]: metabolite_detected

Molecule: C[C@]12CC[C@@H]3c4ccc(O[C@@H]5O[C@H](C(=O)O)[C@@H](O)[C@H](O)[C@H]5O)cc4CC[C@H]3[C@@H]1C[C@H](O)[C@@H]2O
- Drug metabolism [3]: metabolite_detected

Molecule: C[C@]12CC[C@@H]3c4ccc(O)cc4CC[C@H]3[C@@H]1C[C@H](O[C@@H]1O[C@H](C(=O)O)[C@@H](O)[C@H](O)[C@H]1O)[C@@H]2O
- Drug metabolism [3]: metabolite_detected
- Drug metabolism [4]: metabolite_detected

Molecule: C[C@]12CC[C@@H]3c4ccc(O)cc4CC[C@H]3[C@@H]1C[C@H](O)[C@@H]2O[C@@H]1O[C@H](C(=O)O)[C@@H](O)[C@H](O)[C@H]1O
- Drug metabolism [3]: metabolite_detected
- Drug metabolism [4]: metabolite_detected

Molecule: UDP-glucuronosyltransferase 1A10 (Homo sapiens; F93G)
- Km [5]: 230 µM
- Vmax [5]: 0.00754 µmol/min/mg
- Km [6]: 186 µM
- Vmax [6]: 0.00225 µmol/min/mg
- Km [7]: 51.1 µM
- Vmax [7]: 0.00571 µmol/min/mg

B1: UDP-glucuronosyltransferase 1A10 (Homo sapiens) (protein)
chain: MARAGWTSPVPLCVCLLLTCGFAEAGKLLVVPMDGSHWFTMQSVVEKLILRGHEVVVVMPEVSWQLERSLNCTVKTYSTSYTLEDQNREFMVFAHAQWKAQAQSIFSLLMSSSSGFLDLFFSHCRSLFNDRKLVEYLKESSFDAVFLDPFDTCGLIVAKYFSLPSVVFTRGIFCHHLEEGAQCPAPLSYVPNDLLGFSDAMTFKERVWNHIVHLEDHLFCQYLFRNALEIASEILQTPVTAYDLYSHTSIWLLRTDFVLDYPKPVMPNMIFIGGINCHQGKPLPMEFEAYINASGEHGIVVFSLGSMVSEIPEKKAMAIADALGKIPQTVLWRYTGTRPSNLANNTILVKWLPQNDLLGHPMTRAFITHAGSHGVYESICNGVPMVMMPLFGDQMDNAKRMETKGAGVTLNVLEMTSEDLENALKAVINDKSYKENIMRLSSLHKDRPVEPLDLAVFWVEFVMRHKGAPHLRPAAHDLTWYQYHSLDVIGFLLAVVLTVAFITFKCCAYGYRKCLGKKGRVKKAHKSKTH
- Km [8]: 59.8 µM
- Vmax [8]: 0.0077 µmol/min/mg
- Km [9]: 68.4 µM
- Vmax [9]: 0.0012 µmol/min/mg
- Km [10]: 337 µM
- Vmax [10]: 0.000958 µmol/min/mg

B2: UDP-glucuronosyltransferase 2B7 (Homo sapiens) (protein)
chain: MSVKWTSVILLIQLSFCFSSGNCGKVLVWAAEYSHWMNIKTILDELIQRGHEVTVLASSASILFDPNNSSALKIEIYPTSLTKTELENFIMQQIKRWSDLPKDTFWLYFSQVQEIMSIFGDITRKFCKDVVSNKKFMKKVQESRFDVIFADAIFPCSELLAELFNIPFVYSLSFSPGYTFEKHSGGFIFPPSYVPVVMSELTDQMTFMERVKNMIYVLYFDFWFEIFDMKKWDQFYSEVLGRPTTLSETMGKADVWLIRNSWNFQFPYPLLPNVDFVGGLHCKPAKPLPKEMEDFVQSSGENGVVVFSLGSMVSNMTEERANVIASALAQIPQKVLWRFDGNKPDTLGLNTRLYKWIPQNDLLGHPKTRAFITHGGANGIYEAIYHGIPMVGIPLFADQPDNIAHMKARGAAVRVDFNTMSSTDLLNALKRVINDPSYKENVMKLSRIQHDQPVKPLDRAVFWIEFVMRHKGAKHLRVAAHDLTWFQYHSLDVIGFLLVCVATVIFIVTKCCLFCFWKFARKAKKGKND
- Km [11]: 0.6 µM
- Vmax [11]: 0.00082 µmol/min/mg
- Km [12]: 10.3 µM
- Vmax [12]: 0.00151 µmol/min/mg
- Km [13]: 38.4 µM
- Vmax [13]: 0.00387 µmol/min/mg
